The source of these data is ChEMBL document CHEMBL2046381, “Defining the mechanism of action and enzymatic selectivity of psammaplin A against its epigenetic targets” (J Med Chem, 2012).

pIC50: −log10 of the molar value. Active and inactive are the calls of the source. Unless noted, the rule behind the calls is not given here.

Data set [1] concerns MCF7. Briefly: Inhibition of Class 1 histone deacetylase in human MCF7 cells assessed as up-regulation of p21 protein level at 0.5 uM after 24 hrs by Western blot analysis. The data set is classed as cell-based. The procedure, abridged: (§1)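 MCF7 cells (5 × 10^6 per T75 flask) treated 24 h, harvested by trypsinization, lysed in RIPA on ice; 50 μg total protein resolved on 12% SDS-PAGE, transferred to nitrocellulose and probed for histone, acetylated histone, tubulin, acetylated tubulin, p21 and actin. Untreated cells as negative control.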

The target of data set [2] is T1, Protein deacetylase HDAC6 (Homo sapiens, UniProt Q9UBN7).
T1 sequence (Q9UBN7 whole entry): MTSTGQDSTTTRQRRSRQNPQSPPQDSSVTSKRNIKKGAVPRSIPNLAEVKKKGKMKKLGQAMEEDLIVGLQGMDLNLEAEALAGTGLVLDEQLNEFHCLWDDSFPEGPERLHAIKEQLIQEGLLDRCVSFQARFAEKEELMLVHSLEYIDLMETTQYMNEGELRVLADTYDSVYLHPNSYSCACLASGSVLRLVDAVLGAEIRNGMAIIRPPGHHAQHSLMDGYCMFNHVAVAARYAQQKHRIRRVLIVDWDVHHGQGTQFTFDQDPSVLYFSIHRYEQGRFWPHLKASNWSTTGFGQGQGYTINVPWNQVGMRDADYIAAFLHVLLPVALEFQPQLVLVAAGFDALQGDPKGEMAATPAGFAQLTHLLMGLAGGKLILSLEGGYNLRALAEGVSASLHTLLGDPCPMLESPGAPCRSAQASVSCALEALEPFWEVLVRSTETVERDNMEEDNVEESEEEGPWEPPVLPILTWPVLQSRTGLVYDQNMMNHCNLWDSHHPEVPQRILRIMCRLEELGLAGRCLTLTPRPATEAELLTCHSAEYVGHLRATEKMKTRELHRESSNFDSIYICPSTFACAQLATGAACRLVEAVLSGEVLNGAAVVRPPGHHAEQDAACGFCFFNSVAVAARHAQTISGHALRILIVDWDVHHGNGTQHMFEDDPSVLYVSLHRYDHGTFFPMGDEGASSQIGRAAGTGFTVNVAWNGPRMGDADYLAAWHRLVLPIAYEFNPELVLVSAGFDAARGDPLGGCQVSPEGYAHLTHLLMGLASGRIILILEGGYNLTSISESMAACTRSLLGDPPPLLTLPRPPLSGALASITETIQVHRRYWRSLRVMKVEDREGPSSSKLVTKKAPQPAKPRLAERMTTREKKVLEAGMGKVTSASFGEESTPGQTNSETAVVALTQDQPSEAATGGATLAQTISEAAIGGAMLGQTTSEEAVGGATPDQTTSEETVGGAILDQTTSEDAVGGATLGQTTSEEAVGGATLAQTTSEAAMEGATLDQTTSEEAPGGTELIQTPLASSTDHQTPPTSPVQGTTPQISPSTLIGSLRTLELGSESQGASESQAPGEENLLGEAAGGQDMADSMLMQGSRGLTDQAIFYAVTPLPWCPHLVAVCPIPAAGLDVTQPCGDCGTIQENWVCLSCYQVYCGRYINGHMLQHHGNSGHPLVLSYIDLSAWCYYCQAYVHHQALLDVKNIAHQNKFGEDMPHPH
Briefly: Inhibition of human recombinant HDAC6 using Boc-lys(Ac)-AMC as substrate preincubated for 20 mins with substrate measured after 60 mins by fluorescence analysis.

For data set [3], the target named is T2, Histone deacetylase 1 (Homo sapiens, UniProt Q13547). In words: Inhibition of human recombinant HDAC1 using Boc-lys(Ac)-AMC as substrate preincubated for 20 mins with substrate measured after 60 mins by fluorescence analysis.
T2 sequence (Q13547 whole entry): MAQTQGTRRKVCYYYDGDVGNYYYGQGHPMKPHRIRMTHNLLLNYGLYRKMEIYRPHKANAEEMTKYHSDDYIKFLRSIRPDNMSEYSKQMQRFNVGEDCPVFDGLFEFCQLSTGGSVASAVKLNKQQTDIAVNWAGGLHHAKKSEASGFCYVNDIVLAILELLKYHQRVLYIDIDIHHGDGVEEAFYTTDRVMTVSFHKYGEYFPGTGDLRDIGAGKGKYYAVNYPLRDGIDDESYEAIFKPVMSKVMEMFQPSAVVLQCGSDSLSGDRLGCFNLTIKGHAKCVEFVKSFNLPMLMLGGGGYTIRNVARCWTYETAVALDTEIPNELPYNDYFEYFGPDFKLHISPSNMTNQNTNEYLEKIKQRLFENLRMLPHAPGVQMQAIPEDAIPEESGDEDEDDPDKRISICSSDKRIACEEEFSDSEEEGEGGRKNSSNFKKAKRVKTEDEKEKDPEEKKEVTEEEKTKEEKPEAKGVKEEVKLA
Data set [4] deals with T3, Histone deacetylase-like amidohydrolase (Alcaligenes sp. (strain DSM 11172) (Bordetella sp. (strain FB188))) (UniProt Q70I53).
T3 sequence (whole entry): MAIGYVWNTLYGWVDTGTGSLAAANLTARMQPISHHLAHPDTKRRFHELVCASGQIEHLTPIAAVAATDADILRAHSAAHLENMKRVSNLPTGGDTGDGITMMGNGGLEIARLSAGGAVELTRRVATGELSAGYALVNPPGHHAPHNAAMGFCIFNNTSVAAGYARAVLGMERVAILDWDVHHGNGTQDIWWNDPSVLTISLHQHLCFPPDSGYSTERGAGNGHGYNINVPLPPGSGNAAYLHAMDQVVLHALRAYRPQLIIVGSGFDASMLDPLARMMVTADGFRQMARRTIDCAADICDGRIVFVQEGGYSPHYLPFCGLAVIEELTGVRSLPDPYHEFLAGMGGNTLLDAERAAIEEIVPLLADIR
Briefly: Inhibition of Bordetella sp. (strain FB188) N-terminus His-tagged HDAH expressed in Escherichia coli BL21 (DE3) up to 100 uM. Conditions: Alcaligenaceae bacterium FB188. In a few lines:
(§2)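 Recombinant N-terminal His6-tagged HDAH from Bordetella strain FB188, expressed in E. coli BL21, purified on zinc-loaded His-Trap column, eluted with 500 mM imidazole, dialyzed into assay buffer (>98% pure by SDS-PAGE). Tested directly against compounds; thiols generated in situ from disulfides with TCEP.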

The target of data set [5] is T4, Histone deacetylase-like amidohydrolase (Alcaligenes sp. (strain DSM 11172) (Bordetella sp. (strain FB188)), UniProt Q70I53).
T4 sequence (Q70I53 whole entry): T3 sequence (whole entry)
In words: Inhibition of Bordetella sp. (strain FB188) N-terminus His-tagged HDAH expressed in Escherichia coli BL21 (DE3). Details: species or system Alcaligenaceae bacterium FB188. In a few lines: as §2

The target of the next data set is T5, Histone deacetylase 8 (Homo sapiens, UniProt Q9BY41).
T5 sequence (Q9BY41 whole entry): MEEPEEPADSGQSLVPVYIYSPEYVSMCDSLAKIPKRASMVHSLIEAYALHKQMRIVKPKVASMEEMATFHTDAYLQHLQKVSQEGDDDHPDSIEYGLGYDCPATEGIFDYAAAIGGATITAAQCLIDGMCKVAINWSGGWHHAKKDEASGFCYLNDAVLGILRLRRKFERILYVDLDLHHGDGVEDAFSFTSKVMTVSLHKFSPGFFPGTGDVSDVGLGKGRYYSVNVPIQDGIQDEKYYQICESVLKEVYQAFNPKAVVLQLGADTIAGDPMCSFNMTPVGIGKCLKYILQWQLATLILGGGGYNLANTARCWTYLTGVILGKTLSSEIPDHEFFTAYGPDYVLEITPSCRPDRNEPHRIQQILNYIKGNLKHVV
Briefly: Inhibition of human recombinant HDAC8 using Boc-lys(Ac)-AMC as substrate preincubated for 20 mins with substrate measured after 60 mins by fluorescence analysis.

Another data set relates to A549. In words: Growth inhibition of human A549 cells after 96 hrs by sulphorhodamine B assay. The settings on record: A549, 96 h. Format: functional. In a few lines:
(§3)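 SRB growth assay; MCF7 and WI38 seeded 4000 cells/well, A549 2000 cells/well, attached overnight, then exposed to freshly made drug solutions (0.1 to 50 μM) for 96 h. Fixed with cold 10% TCA, stained with 0.4% SRB; absorbance at 540 nm as percent of untreated control, IC50 from mean absorbance.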

Data set [6] has as its system MCF7. Briefly: Growth inhibition of human MCF7 cells after 96 hrs by sulphorhodamine B assay. The settings on record: MCF7, 96 h. The data set is classed as functional. The procedure, abridged: as §3
The nature of data set [7]: Growth inhibition of human WI38 cells after 96 hrs by sulphorhodamine B assay. Format: cell-based. The settings on record: WI-38 cells. The procedure, abridged:
as §3

Data set [8] concerns the target T2, Histone deacetylase 1. Briefly: Inhibition of HDAC1 in human MCF7 cells assessed as up-regulation of acetylated histone H3 protein level at 1 uM after 24 hrs by Western blot analysis. Format: cell-based. In a few lines:
as §1

Data set [9] has as its system MCF7. Briefly: Inhibition of Class 1 histone deacetylase in human MCF7 cells assessed as up-regulation of p21 protein level at 1 uM after 24 hrs by Western blot analysis. The data set is classed as cell-based. In a few lines:
as §1

In data set [10] the target is T6, Protein deacetylase HDAC6 (Homo sapiens) (UniProt Q9UBN7).
T6 sequence (whole entry): T1 sequence (Q9UBN7 whole entry)
Briefly: Inhibition of HDAC6 in human MCF7 cells assessed as change in tubulin acetylation level at 1 uM after 24 hrs by Western blot analysis. The data set is classed as cell-based. In a few lines: as §1

Data set [11] has as its target T2, Histone deacetylase 1. In words: Inhibition of HDAC1 in human MCF7 cells assessed as up-regulation of acetylated histone H3 protein level at 5 uM after 24 hrs by Western blot analysis. The data set is classed as cell-based. In a few lines: as §1
The test system of data set [12] is MCF7. In words: Inhibition of Class 1 histone deacetylase in human MCF7 cells assessed as up-regulation of p21 protein level at 5 uM after 24 hrs by Western blot analysis. Format: cell-based. In a few lines:
as §1

Data set [13] concerns the target T6, Protein deacetylase HDAC6 (Homo sapiens). Briefly: Inhibition of HDAC6 in human MCF7 cells assessed as change in tubulin acetylation level at 5 uM after 24 hrs by Western blot analysis. Format: cell-based. In a few lines: as §1
In data set [14] the test system is Bacteria. In words: Inhibition of bacterial DNA cytosine-C5 methyltransferase, M.SssI at 50 uM. In a few lines:
(§4)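 One unit M.SssI with 1 μg bacteriophage λ DNA in NEBuffer2 (pH 7.9, 1 mM DTT) plus 160 μM SAM, ±inhibitor, 2 h at 37 °C; heat-inactivated 65 °C 20 min. Methylation read by BstUI digestion (10 units, 1 h 60 °C) and 1.5% agarose gel electrophoresis; run four times with positive and negative controls.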

Data set [15] concerns Bacteria. In words: Inhibition of bacterial DNA cytosine-C5 methyltransferase, M.SssI at 5 uM. In a few lines:
as §4

A short description of data set [16]: Inhibition of HDAC in cell extract based assay.
The target of data set [17] is T7, DNA (cytosine-5)-methyltransferase 1 (Homo sapiens, UniProt P26358). In words: Inhibition of semi-purified DNMT1.
T7 sequence (P26358 whole entry): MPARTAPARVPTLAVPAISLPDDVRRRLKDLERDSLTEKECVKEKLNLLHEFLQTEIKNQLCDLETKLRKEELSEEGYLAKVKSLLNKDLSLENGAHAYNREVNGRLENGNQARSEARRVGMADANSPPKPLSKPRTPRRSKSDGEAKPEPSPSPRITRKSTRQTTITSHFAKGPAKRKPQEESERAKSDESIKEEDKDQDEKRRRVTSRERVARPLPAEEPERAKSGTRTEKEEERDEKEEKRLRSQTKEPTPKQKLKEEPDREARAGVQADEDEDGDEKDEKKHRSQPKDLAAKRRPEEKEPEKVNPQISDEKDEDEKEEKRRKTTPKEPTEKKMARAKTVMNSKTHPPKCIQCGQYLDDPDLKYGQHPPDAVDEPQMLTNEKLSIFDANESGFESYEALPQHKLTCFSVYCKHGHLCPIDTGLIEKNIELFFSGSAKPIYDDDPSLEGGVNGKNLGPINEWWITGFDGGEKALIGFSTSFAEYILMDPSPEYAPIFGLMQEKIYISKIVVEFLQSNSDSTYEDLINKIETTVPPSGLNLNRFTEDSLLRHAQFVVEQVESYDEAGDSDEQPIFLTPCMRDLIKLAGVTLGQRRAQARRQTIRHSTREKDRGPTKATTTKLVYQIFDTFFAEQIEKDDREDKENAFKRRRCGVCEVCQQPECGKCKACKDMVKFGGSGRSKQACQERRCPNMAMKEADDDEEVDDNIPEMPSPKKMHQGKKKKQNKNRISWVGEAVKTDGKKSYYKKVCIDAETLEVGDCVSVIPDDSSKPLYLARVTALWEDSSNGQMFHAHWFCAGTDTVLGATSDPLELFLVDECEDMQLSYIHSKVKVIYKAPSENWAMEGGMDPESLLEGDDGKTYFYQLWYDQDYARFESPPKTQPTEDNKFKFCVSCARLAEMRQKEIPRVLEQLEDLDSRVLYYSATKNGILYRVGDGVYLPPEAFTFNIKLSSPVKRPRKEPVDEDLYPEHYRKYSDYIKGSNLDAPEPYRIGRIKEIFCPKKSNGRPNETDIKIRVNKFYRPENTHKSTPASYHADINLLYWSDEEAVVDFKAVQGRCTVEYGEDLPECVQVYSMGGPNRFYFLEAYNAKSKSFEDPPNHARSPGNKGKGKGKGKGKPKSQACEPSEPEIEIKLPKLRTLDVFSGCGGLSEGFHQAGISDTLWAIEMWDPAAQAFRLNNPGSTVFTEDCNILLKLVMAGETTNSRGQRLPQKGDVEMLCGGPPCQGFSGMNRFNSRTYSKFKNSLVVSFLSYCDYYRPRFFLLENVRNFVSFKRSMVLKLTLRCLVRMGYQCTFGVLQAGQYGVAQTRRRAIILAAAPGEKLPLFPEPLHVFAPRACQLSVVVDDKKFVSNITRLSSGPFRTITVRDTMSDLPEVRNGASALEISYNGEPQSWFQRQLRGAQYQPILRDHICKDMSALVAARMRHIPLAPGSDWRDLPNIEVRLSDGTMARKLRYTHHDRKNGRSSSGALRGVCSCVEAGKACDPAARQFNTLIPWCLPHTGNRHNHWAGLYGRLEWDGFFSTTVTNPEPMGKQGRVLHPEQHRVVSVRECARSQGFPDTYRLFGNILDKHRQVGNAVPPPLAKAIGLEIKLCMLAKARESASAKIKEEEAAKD
The target of data set [18] is T7, DNA (cytosine-5)-methyltransferase 1. In words: Inhibition of full length N-terminal His6-tagged human DNMT1 at 120 uM after 1 hr by fluorescence analysis. The procedure, abridged: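 Baculovirus-expressed DNMT1 (80 nM final) with SAM (10 μM final) and hemimethylated hairpin oligo (125 nM final) in MOPS buffer pH 6.5 with 1 mM DTT, 1 h room temperature. Stopped with Gla1 plus 125 μM SAH, developed 7 h; fluorescence Ex 485/Em 520 nm. Thiols made in situ by TCEP reduction; no SAM as full-inhibition control.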

Consider `CC(/C=C/C(=O)NO)=C\[C@@H](C)C(=O)c1ccc(N(C)C)cc1`, for which, in the data set on MCF7 [1], the inhibition result is “Active”.

As for `O=C(CCNC(=O)/C(Cc1ccc(O)c(Br)c1)=N/O)NO`, the pIC50 in [2] was 6.72; at Histone deacetylase 1 [3], 8.70; in [5], 6.51; at Histone deacetylase 8, 5.82. Further, the inhibition entry (in data set [4]; on Histone deacetylase 1 [8]; in the data set with MCF7 [9]) was “Active” in each case. Besides, the results for the GI50 with A549 and in the data set with MCF7 [6] were 1590 nM and 1130 nM, respectively. The compound also returned a GI50 at 96 h in data set [7] of 7860 nM. In addition, the inhibition result in [10] is “inactive”.

Take `O=C(NCCSSCCNC(=O)/C(Cc1ccc(O)c(Br)c1)=N/O)/C(Cc1ccc(O)c(Br)c1)=N/O` [PSAMMAPLIN A]: the GI50 with A549 turned out to be 7500 nM; with MCF7 [6], 1270 nM. Also, the GI50 at 96 h in data set [7] stood at 3440 nM. In addition, the inhibition result on Histone deacetylase 1 [11], in the data set with MCF7 [12], with Bacteria [14] and with Bacteria [15] was “Active” throughout. Also, the inhibition result in [13] was “inactive”. In addition, the values for the pIC50 in data set [16] and in data set [17] were 8.38 and 7.73, respectively.

For the compound `O=C(NCCS)/C(Cc1ccc(O)c(Br)c1)=N/O`, the pIC50 is 9.05 at Histone deacetylase 1 [3], 4.52 in [5] and 5.89 on Histone deacetylase 8. For the same compound, the inhibition result in data set [4] and in data set [18] was “inactive” in each case. Also, the GI50 worked out at 2530 nM with A549 and 2350 nM in the data set on MCF7 [6]. For the same compound, the GI50 at 96 h in data set [7] is 3400 nM. For the same compound, the inhibition result in the data set on Bacteria [14] and in the data set on Bacteria [15] was “Active” throughout.
